The term Ki denotes a measure of affinity in units of concentration, obtained from inhibition or displacement. The IC50 is the concentration that gives 50% inhibition. Lower therefore signals inhibition by little substance.

Values joined by “and” are separate entries in the source; they are usually repeats but may differ in a detail not shown here. Equal values may be shown once. Read-outs that look alike come from different tables or passages of the source.

What all share (assay type): biochemical
The target in test [1] is hCA I (Homo sapiens, UniProt P00915). Briefly: hCA I esterase activity inhibition assay. The settings on record: for fold increase of hCA I inhibition relative to complex 2: ratio of Ki values, versus complex 2.
The target in test [2] is hCA II (Homo sapiens, UniProt P00918). Briefly: hCA II esterase activity inhibition assay. The method, boiled down:
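hCA II purified from expired human erythrocytes by Sepharose-4B-L-tyrosine-sulfanilamide affinity chromatography; purity checked by SDS-PAGE; protein quantified against a bovine serum albumin standard. Esterase activity followed spectrophotometrically as p-nitrophenylacetate hydrolysis to p-nitrophenolate, absorbance change at 348 nm over 3 min at 25 °C. Inhibitor and substrate concentrations varied; IC50 and Ki derived, inhibition type from Lineweaver-Burk plots.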

Test [3] has as its target AChE (Electrophorus electricus, UniProt O42275). Briefly: biochemical.
The mark [4] stands for this setting: read-out: Ki hCA I, Lineweaver-Burk, hCA I from human erythrocytes.
[5] abbreviates: read-out: Ki hCA II, Lineweaver-Burk, hCA II from human erythrocytes.

Chain of hCA I (P00915 whole entry): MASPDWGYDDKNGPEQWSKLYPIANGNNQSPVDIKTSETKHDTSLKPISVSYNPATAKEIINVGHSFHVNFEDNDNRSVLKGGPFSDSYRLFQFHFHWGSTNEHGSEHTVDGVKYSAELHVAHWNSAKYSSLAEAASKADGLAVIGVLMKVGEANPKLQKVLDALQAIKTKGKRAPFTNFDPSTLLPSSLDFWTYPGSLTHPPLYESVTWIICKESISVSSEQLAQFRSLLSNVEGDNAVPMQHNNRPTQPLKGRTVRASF
Chain of AChE (O42275 24-633): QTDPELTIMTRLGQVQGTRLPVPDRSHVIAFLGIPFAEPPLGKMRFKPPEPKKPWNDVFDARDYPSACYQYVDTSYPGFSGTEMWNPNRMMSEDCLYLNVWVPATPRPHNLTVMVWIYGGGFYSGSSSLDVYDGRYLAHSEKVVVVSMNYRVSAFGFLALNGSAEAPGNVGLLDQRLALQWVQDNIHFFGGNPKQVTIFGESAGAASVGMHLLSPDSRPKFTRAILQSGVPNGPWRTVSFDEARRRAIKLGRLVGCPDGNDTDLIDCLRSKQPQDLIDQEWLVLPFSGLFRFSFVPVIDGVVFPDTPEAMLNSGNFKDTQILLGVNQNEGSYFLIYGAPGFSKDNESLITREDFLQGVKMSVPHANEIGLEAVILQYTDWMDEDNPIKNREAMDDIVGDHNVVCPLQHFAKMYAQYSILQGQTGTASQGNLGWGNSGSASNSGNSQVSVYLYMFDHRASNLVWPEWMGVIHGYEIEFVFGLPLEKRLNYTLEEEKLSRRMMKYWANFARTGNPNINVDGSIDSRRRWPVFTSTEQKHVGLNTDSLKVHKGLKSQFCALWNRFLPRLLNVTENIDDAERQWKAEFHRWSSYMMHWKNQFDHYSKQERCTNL

With “dibromo[1,3-dibenzylbenzimidazol-2-ylidene]morpholinepalladium(II) [Complex 6]”, the inhibition constant (Ki) in test [1] (setting [4]) is 16.9 ± 0.3 nM; in test [2] (setting [5]), 12 nM and 12.1 nM.
`c1ccc(Cn2c[n+](Cc3ccccc3)c3ccccc32)cc1` [Compound 1, 1,3-dibenzylbenzimidazolium chloride]: the IC50 in test [3] came to 86.6 nM; in test [1], 116 nM; in test [2], 69.3 nM. For the same compound, the Ki in test [3] was 64 nM and 64.1 nM; in test [1], 68.5 ± 11.5 nM; in test [2] it was 49.3 ± 6.5 nM.
For “dibromo[1,3-dibenzylbenzimidazol-2-ylidene]pyridinepalladium(II) [Complex 2]”, in test [3], the “fold more effective AChE inhibition than donepezil” value was determined as 1.49 fold and the “fold more effective AChE inhibition than tacrine” value stood at 1.76 fold. In test [1] (setting [4]), the Ki was determined as 28.4 ± 1.2 nM. The inhibition constant Ki in test [2] (setting [5]) was 8.3 ± 1.8 nM.
As for “dibromo[1,3-dibenzylbenzimidazol-2-ylidene]-3-chloropyridinepalladium(II) [Complex 3]”, in test [1], the “fold increase of hCA I inhibition relative to complex 2” value is given as 2.83 fold. Also, the Ki in test [1] (setting [4]) amounted to 10 ± 1.4 nM; in test [2] (setting [5]), 7.7 ± 0.6 nM.
Taken in the same sequence, the figures for “dibromo[1,3-dibenzylbenzimidazol-2-ylidene]-2-aminopyridinepalladium(II) [Complex 4]” were 2.83 fold, 18.1 ± 3 nM and 19.7 ± 1.9 nM.
For the compound “dibromo[1,3-dibenzylbenzimidazol-2-ylidene]triphenylphosphine palladium(II) [Complex 5]”, the Ki in test [3] (read-out: Ki AChE, Lineweaver-Burk, AChE from Electrophorus electricus) was 23.1 ± 2.6 nM; in test [1] (setting [4]) it was 40.3 ± 2 nM; in test [2] (setting [5]) it was 15 nM and 15.3 nM.

The values above are taken from paper PMC9520214 (Heliyon, 2022).
